Measured values reported in article PMC6044781 (ACS Omega, 2017).
Where two headings read alike, the source gives them in different places.

Assays:
[1] = system: h-telo 22-mer quadruplex (DNA, G4) AGGGTTAGGGTTAGGGTTAGGG; experiment: ITC; conditions: 25 mM KCl; 10 mM sodium cacodylate, 0.5 mM EDTA, pH 7.0, 25 °C
[2] = system: h-telo 12-mer quadruplex (DNA, G4) TAGGGTTAGGGT; experiment: ITC; conditions: 25 mM KCl; 10 mM sodium cacodylate, 0.5 mM EDTA, pH 7.0, 25 °C
[3] = system: F22T (5′-fluorescein-AGGGTTAGGGTTAGGGTTAGGG-3′-TAMRA) G-quadruplex; experiment: FRET melting assay, F22T; format: binding, human; conditions: 2 μM ligand; for ΔTm F22T: no competitor; for ΔTm F22TComp22: with competitor complementary strand Compl 22
In short: (§1)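 Dual-labelled oligos (5′-fluorescein/3′-TAMRA) at 0.25 μM in 10 mM sodium cacodylate, 0.5 mM EDTA, 25 mM KCl, pH 7.0, with or without 2 μM test compound. For competitor runs, each oligo was preincubated 24 h at 25 °C with 2 μM unlabelled complementary strand. Excitation 480 nm, emission 520 nm, read at 1 °C steps from 25 to 95 °C with 60 s equilibration per reading. ΔTm is the average of three determinations.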

[4] = system: F12T (5′-fluorescein-TAGGGTTAGGGT-3′-TAMRA) G-quadruplex; experiment: FRET melting assay, F12T; format: binding, human; conditions: 2 μM ligand; for ΔTm F12T: no competitor; for ΔTm F12TComp12: with competitor complementary strand Compl 12
In short: as §1

h-telo 22-mer quadruplex [5] = experiment: ITC with h-telo 22-mer quadruplex; format: binding, human; conditions: for binding equilibrium constants from microcalorimetry: h-telo 22-mer quadruplex; for binding constant Ka × 10^6: h-telo 22-mer, 25 °C
In short: (§2)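 Isothermal titration calorimetry at 25 °C in cacodylate/EDTA/KCl buffer, pH 7.0; solutions degassed under vacuum (160 mbar, 10 min). Test compound at 4 × 10^-4 M was injected in 5–10 μL aliquots (20 s each, 240 s apart, 60 s initial delay, 381 rpm) into DNA: 22-mer and 26-mer duplex at 1.0 × 10^-5 M, 12-mer at 0.5 × 10^-5 M. Dilution heat was subtracted and data fitted to a single-site model. Ka is mean ± SD of three runs.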

h-telo 12-mer quadruplex = experiment: ITC with h-telo 12-mer quadruplex; format: binding, human; conditions: 25 °C, BMSG-SH-3: first line of two
In short: as §2

duplex DNA 26-mer [6] = experiment: ITC with duplex DNA 26-mer; format: binding; conditions: for binding constant Ka × 10^6: duplex DNA 26-mer, 25 °C
In short: as §2

h-telo 22-mer quadruplex [7] = experiment: SPR with h-telo 22-mer; format: binding, human; conditions: for KA: h-telo 22-mer, 25 °C, error ±15%; for KA h-telo 22/KA dsDNA: selectivity 22-mer quadruplex over DNA duplex, SPR
In short: (§3)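 Surface plasmon resonance on streptavidin chips carrying 5′-biotin-T9-linked 22-mer telomeric or 26-mer duplex DNA, annealed at 95 °C and slowly cooled in 10 mM HEPES, 100 mM KCl, 0.005% IGEPAL, pH 7.4. Surfaces equilibrated 2 h at 20 μL/min, 25 °C. Test compound (1.0 × 10^-9 to 10^-6 M) injected for 300 s in random order; regeneration with 1 M NaCl in 50 mM NaOH. Sensorgrams fitted to a two-site model. Selectivity is the ratio of G4 to duplex binding constants. Triplicate runs, mean ± SEM.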

duplex DNA 26-mer [8] = experiment: SPR with duplex DNA 26-mer; format: binding; conditions: 25 °C, error ±15%
In short: as §3

[9] = system: telomerase (from A549 cells); experiment: TRAP-Lig assay; format: biochemical, human; conditions: read-out: TRAP assay IC50; telomerase inhibition, ligand 1–50 μM
A549 cells = experiment: MTT cell survival assay, A549; format: cell-based; conditions: Homo sapiens
In short: (§4)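 MTT survival assay: cells treated with increasing concentrations of test compound for 48 or 72 h at 37 °C. Medium was then replaced with fresh medium containing MTT for 4 h, formazan dissolved in DMSO, and absorbance read at 570 nm. IC50 determined at each time point.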

HeLa cells [10] = experiment: MTT cell survival assay, HeLa; format: cell-based; conditions: Homo sapiens
In short: as §4

HEK 293T cells = experiment: MTT cell survival assay, HEK 293T; format: cell-based; conditions: Homo sapiens
In short: as §4

HeLa cells [11] = experiment: Cell cycle analysis by flow cytometry; format: cell-based, human; conditions: 1 μM, 24 h; for G2/M phase arrest (G2): control 7.6%
HeLa cells [12] = experiment: Annexin V-FITC/PI apoptosis assay; format: cell-based, human; conditions: 1 μM, 24 h
In short: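 HeLa cells seeded at 2 × 10^5 per 60 mm plate and treated with test compound at 1 μM. After 24 h, cells were harvested, washed twice in PBS and resuspended at 1 × 10^6 cells/mL in kit buffer. Annexin V-FITC/PI staining for 15 min in the dark at room temperature; Annexin V–FITC labelling quantified. Values are mean ± SEM.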

[13] = system: 26-mer duplex DNA (DNA, duplex) CAATCGGATCGAATTCGATCCGATTG; experiment: ITC; conditions: 25 mM KCl; 10 mM sodium cacodylate, 0.5 mM EDTA, pH 7.0, 25 °C
[14] = A549, 48 h, read-out: IC50 at 48 h
[15] = A549, 72 h, read-out: IC50 at 72 h

| Ka [1] | Ka [2] | binding equilibrium constants from microcalorimetry (h-telo 22-mer quadruplex [5]) [µM] | binding constant Ka × 10^6 (h-telo 22-mer quadruplex [5]) | binding constant Ka × 10^6 (h-telo 12-mer quadruplex) | binding constant Ka × 10^6 (duplex DNA 26-mer [6]) | Kd (duplex DNA 26-mer [8]) [µM] | IC50 [9] [µM] | Structure (SMILES) | ΔTm F22T [3] [°C] | ΔTm F22TComp22 [3] [°C] | ΔTm F12T [4] [°C] | ΔTm F12TComp12 [4] [°C] | KA (h-telo 22-mer quadruplex [7]) | KA h-telo 22/KA dsDNA (h-telo 22-mer quadruplex [7]) | KA (duplex DNA 26-mer [8]) | IC50 (A549 cells; [14]) [µM] | IC50 (A549 cells; [15]) [µM] | IC50 (HeLa cells [10]; 48 h, read-out: IC50 at 48 h) [µM] | IC50 (HeLa cells [10]; 72 h, read-out: IC50 at 72 h) [µM] | IC50 (HEK 293T cells; 48 h, read-out: IC50 at 48 h) [µM] | also measured |
| --- | --- | --- | --- | --- | --- | --- | --- | --- | --- | --- | --- | --- | --- | --- | --- | --- | --- | --- | --- | --- | --- |
| 6.35 ± 0.26 × 10^6 M^-1 | 0.61 ± 1.82 × 10^6 M^-1 | 6.35 | 6.35 ± 0.26 10^6 M^–1 | 0.61 ± 1.82 10^6 M^–1 | 0.03 ± 0.10 10^6 M^–1 | 17.1 | > 50 | CN1CCN(CCCN2C(=O)c3ccc4c5c(ccc(c35)C2=O)C(=O)N(CCCN2CCN(C)CC2)C4=O)CC1 [ALI-C3, 2,7-Bis(3-(4-methylpiperazin-1-yl)propyl)benzo[lmn][3,8]phenanthroline-1,3,6,8 (2H,7H)tetraone] | 9 ± 1.2 | 11 ± 0.6 | 5 ± 0.8 | 7 ± 0.5 | 8.7 × 10^6 M^–1 | 87.0 | 0.1 × 10^6 M^–1 | 1.8 | 1.4 | 2.4 | 2.1 | 12.2 | IC50 (HEK 293T cells; 72 h, read-out: IC50 at 72 h): 8.9 µM; G2/M phase arrest (G2) (HeLa cells [11]): 15.7%; apoptotic cells (Annexin V–FITC positive cells) (HeLa cells [12]): 35% |
| 8.47 ± 0.65 × 10^6 M^-1 | 6.63 ± 2.39 × 10^6 M^-1 | 8.47 | 8.47 ± 0.65 10^6 M^–1 | 6.63 ± 2.39 10^6 M^–1 | 0.05 ± 0.65 10^6 M^–1 | 36.6 | 4.56 | CN1CCN(c2ccc3nc(-c4ccc(N5C(=O)c6ccc7c8c(ccc(c68)C5=O)C(=O)N(c5ccc(-c6nc8ccc(N9CCN(C)CC9)cc8[nH]6)cc5)C7=O)cc4)[nH]c3c2)CC1 [BBZ-ARO, 2,7-Bis(4-(6-(4-methylpiperazin-1-yl)-1H-benzo[d]imidazol-2-yl)phenyl)benzo[lmn][3,8]phenanthroline-1,3,6,8(2H,7H)-tetraone] | 14 ± 0.5 | 16 ± 1.6 | 13 ± 1.4 | 15 ± 0.5 | 9.5 × 10^7 M^–1 | 158.3 | 0.6 × 10^6 M^–1 | 26.4 | 19.7 | 24.7 | 20.5 | 77.9 | Ka [13]: 0.05 ± 0.65 × 10^6 M^-1; affinity (ITC) (h-telo 22-mer quadruplex [5]; 22-mer quadruplex): 8.4 × 10^6 M^–1; binding affinity (ITC) (duplex DNA 26-mer [6]; duplex DNA): 5.0 × 10^4 M^–1; IC50 (HEK 293T cells; 72 h, read-out: IC50 at 72 h): 63.4 µM; sub-G1 phase accumulation (HeLa cells [11]; control 0.2%): 7.3%; G2/M phase arrest (G2) (HeLa cells [11]): 15.8%; apoptotic cells (Annexin V–FITC positive cells) (HeLa cells [12]): 74% |
| 3.41 ± 0.22 × 10^6 M^-1 | 0.89 ± 0.11 × 10^6 M^-1 | 3.41 | 3.41 ± 0.22 10^6 M^–1 | 0.89 ± 0.11 10^6 M^–1 | 0.88 ± 0.63 10^6 M^–1 | 55.2 | > 50 | CN1CCN(c2ccc3nc(CN4C(=O)c5ccc6c7c(ccc(c57)C4=O)C(=O)N(Cc4nc5ccc(N7CCN(C)CC7)cc5[nH]4)C6=O)[nH]c3c2)CC1 [BBZ-AROCH2, 2,7-Bis((6-(4-methylpiperazin-1-yl)-1H-benzo[d]imidazol-2-yl)methyl)benzo[lmn]-[3,8]-phenanthroline-1,3,6,8(2H,7H)-tetraone] | 7 ± 0.7 | 9 ± 0.5 | 8 ± 0.4 | 10 ± 1.6 | 1.4 × 10^6 M^–1 | 3.5 | 0.4 × 10^6 M^–1 | 79.5 | 74.8 | 92.7 | 86.5 | > 100 | Ka [13]: 0.88 ± 0.63 × 10^6 M^-1; IC50 (HEK 293T cells; 72 h, read-out: IC50 at 72 h): > 100 µM; G2/M phase arrest (G2) (HeLa cells [11]): 19.1%; apoptotic cells (Annexin V–FITC positive cells) (HeLa cells [12]): 40% |
